According to ChEMBL document CHEMBL1833899, “Targeting hypoxic tumor cell viability with carbohydrate-based carbonic anhydrase IX and XII inhibitors” (J Med Chem, 2011):
The source made the active and inactive calls. No cut-off for these calls is given here.

Columns and labels:
Carbonic anhydrase 9 [1] = target: T1, Carbonic anhydrase 9 (Homo sapiens, UniProt Q16790)
LS174T [2] = assay: Reduction in CA9 mRNA level in human LS 174T cells expressing shca9 and tetracyclin repressor under hypoxia condition at 60 uM after 48 hrs by Western blot analysis; assay type: functional, cell-based
LS174T [3] = assay: Reduction in CA9 mRNA level in human LS 174T cells expressing shca9 and tetracyclin repressor under normoxia condition at 60 uM after 48 hrs by Western blot analysis; assay type: functional, cell-based
[4] = Cytotoxicity against CA9-deficient chinese hamster PS120 cells assessed as cell viability at 300 uM and pH 7.5 after 24 hrs by giemsa staining; assay type: cell-based, Cricetulus griseus; conditions: ps120, pH 7.5, 24 h
How it was run: (§1)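 PS120-pev fibroblasts (CCL39-derived, no CA IX) attached, then held 24 h in HCO3−-free DMEM with 30 mM HEPES at pHo 7.5, 10% dialyzed serum, 0.1 mM hypoxanthine and 0.1 mM uridine triphosphate, in CO2/HCO3−-free atmosphere, with compound or DMSO. Then returned to regular medium under 5% CO2 for 7 days; Giemsa staining; scored viable or not viable.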

LS174T [5] = assay: Reduction in CA9 protein level in human LS 174T cells expressing shca9 and tetracyclin repressor under normoxia condition at 60 uM after 48 hrs by Western blot analysis; assay type: functional, cell-based
How it was run: (§2)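 Stable LS-shca9/ctl cells kept without Tet for 4 days, then placed in normoxia (21% O2) or hypoxia (1% O2) for 48 h with or without 60 µM compound. Whole-cell SDS lysates (40 µg protein) run on 7.5% SDS-PAGE and immunoblotted with M75 anti-CA IX; Hsp90 as loading control; HRP secondary with ECL detection.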

[6] = Antiproliferative activity against human LS 174T cells expressing shca9 under hypoxia condition at 60 uM after 3 days by cell counting technique relative to control; assay type: functional, LS174T
How it was run: (§3)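 LS174Tr colon carcinoma cells carrying Tet-inducible ca9 shRNA plus nontarget (ctl) or constitutive ca12 shRNA. Tet (1 µg/ml) added 4 days before assay for ca12-silenced cells. 6 x 10^4 cells seeded; 24 h later moved to hypoxia (1% O2) with or without inhibitor (DMSO control). Cells detached and Coulter-counted every 24 h for 3 days; proliferation index = daily count / count at 24 h post-seeding.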

[7] = Antiproliferative activity against ca9/ca12 double silenced human LS 174T cells under hypoxia assessed as decrease in cell proliferation at 60 uM after 3 days by cell counting technique relative to control; assay type: functional, LS174T; design: scale not given: the % may be the effect or the level left
How it was run: as §3

LS174T [8] = assay: Reduction in CA9 level in human LS 174T cells expressing shca9 and tetracyclin repressor under hypoxia condition at 60 uM after 48 hrs by Western blot analysis; assay type: functional, cell-based
How it was run: as §2

[9] = Cytotoxicity against CA9-deficient chinese hamster PS120 cells assessed as cell viability at 60 uM and pH 7.5 after 24 hrs by giemsa staining; assay type: cell-based, Cricetulus griseus; conditions: ps120, pH 7.5, 24 h
How it was run: as §1

[10] = Cytotoxicity against CA9-deficient chinese hamster PS120 cells assessed as cell viability at 100 uM and pH 7.5 after 24 hrs by giemsa staining; assay type: cell-based, Cricetulus griseus; conditions: ps120, pH 7.5, 24 h
How it was run: as §1

[11] = Cytotoxicity against CA9-deficient chinese hamster PS120 cells assessed as cell viability at 30 uM and pH 7.5 after 24 hrs by giemsa staining; assay type: cell-based, Cricetulus griseus; conditions: ps120, pH 7.5, 24 h
How it was run: as §1

Carbonic anhydrase 9 [12] = target: T1, Carbonic anhydrase 9; conditions: PS120, at 60 µM

| Compound | Ki (Carbonic anhydrase 9 [1]) [µM] | Activity [4] | Activity [9] | Activity [10] | Activity [11] | further results |
| --- | --- | --- | --- | --- | --- | --- |
| CC(=O)OC[C@H]1O[C@@H](SCc2nnn(-c3ccc(S(N)(=O)=O)cc3)c2C#CCO)[C@H](OC(C)=O)[C@@H](OC(C)=O)[C@H]1OC(C)=O | 0.091 |  |  |  |  |  |
| CC(=O)OC[C@H]1O[C@@H](SCc2nnn(-c3ccc(S(N)(=O)=O)cc3)c2I)[C@H](OC(C)=O)[C@@H](OC(C)=O)[C@@H]1OC(C)=O | 0.0062 | Toxic | Non-toxic | Toxic | Non-toxic | Activity (LS174T [2]): Active; Activity (LS174T [3]): Active; Activity (LS174T [5]): Active; Activity [6]: 60%; Activity [7]: 16%; Activity (LS174T [8]): Active; inhibition (Carbonic anhydrase 9 [12]): Active |
| CC(=O)Nc1nnc(S(N)(=O)=O)s1 [ACETAZOLAMIDE] |  | Toxic | Non-toxic | Non-toxic | Non-toxic |  |
| CC(=O)OC[C@H]1O[C@@H](SCc2nnn(-c3ccc(S(N)(=O)=O)cc3)c2I)[C@H](OC(C)=O)[C@@H](OC(C)=O)[C@H]1OC(C)=O | 0.095 |  |  |  |  |  |
| NS(=O)(=O)c1ccc(-n2cc(CS[C@@H]3O[C@H](CO)[C@@H](O)[C@H](O)[C@H]3O)nn2)cc1 |  | Non-toxic | Non-toxic | Non-toxic | Non-toxic |  |
| NS(=O)(=O)c1ccc(-n2nnc(CS(=O)(=O)[C@@H]3O[C@H](CO)[C@@H](O[C@H]4O[C@H](CO)[C@@H](O)[C@H](O)[C@H]4O)[C@H](O)[C@H]3O)c2I)cc1 | 0.068 |  |  |  |  |  |
| CC(=O)OC[C@H]1O[C@@H](S(=O)(=O)Cc2cn(-c3ccc(S(N)(=O)=O)cc3)nn2)[C@H](OC(C)=O)[C@@H](OC(C)=O)[C@@H]1O[C@H]1O[C@H](COC(C)=O)[C@@H](OC(C)=O)[C@H](OC(C)=O)[C@H]1OC(C)=O | 0.0619 |  |  |  |  |  |
| NS(=O)(=O)c1ccc(-n2nnc(CS[C@@H]3O[C@H](CO)[C@H](O)[C@H](O)[C@H]3O)c2I)cc1 | 0.0073 |  |  |  |  |  |
| NS(=O)(=O)c1ccc(-n2nnc(CS[C@@H]3O[C@H](CO)[C@@H](O)[C@H](O)[C@H]3O)c2I)cc1 | 0.0065 | Non-toxic | Non-toxic | Non-toxic | Non-toxic |  |
| NS(=O)(=O)c1ccc(-n2nnc(CS(=O)(=O)[C@@H]3O[C@H](CO)[C@@H](O)[C@H](O)[C@H]3O)c2I)cc1 | 0.061 | Toxic | Non-toxic | Non-toxic | Non-toxic |  |
| NS(=O)(=O)c1ccc(-n2cc(CS(=O)(=O)[C@@H]3O[C@H](CO)[C@@H](O)[C@H](O)[C@H]3O)nn2)cc1 |  | Non-toxic | Non-toxic | Non-toxic | Non-toxic |  |
| CC(=O)OC[C@H]1O[C@@H](S(=O)(=O)Cc2cn(-c3ccc(S(N)(=O)=O)cc3)nn2)[C@H](OC(C)=O)[C@@H](OC(C)=O)[C@@H]1OC(C)=O |  | Non-toxic | Non-toxic | Non-toxic | Non-toxic |  |
| CC(=O)OC[C@H]1O[C@@H](S(=O)(=O)Cc2nnn(-c3ccc(S(N)(=O)=O)cc3)c2I)[C@H](OC(C)=O)[C@@H](OC(C)=O)[C@H]1OC(C)=O | 0.097 |  |  |  |  |  |
| NS(=O)(=O)c1ccc(-n2cc(CS(=O)(=O)[C@@H]3O[C@H](CO)[C@@H](O[C@H]4O[C@H](CO)[C@@H](O)[C@H](O)[C@H]4O)[C@H](O)[C@H]3O)nn2)cc1 | 0.0712 |  |  |  |  |  |
| CC(=O)OC[C@H]1O[C@@H](SCc2cn(-c3ccc(S(N)(=O)=O)cc3)nn2)[C@H](OC(C)=O)[C@@H](OC(C)=O)[C@@H]1OC(C)=O |  |  | Non-toxic | Non-toxic | Non-toxic |  |
| CC(=O)OC[C@H]1O[C@@H](S(=O)(=O)Cc2nnn(-c3ccc(S(N)(=O)=O)cc3)c2I)[C@H](OC(C)=O)[C@@H](OC(C)=O)[C@@H]1O[C@H]1O[C@H](COC(C)=O)[C@@H](OC(C)=O)[C@H](OC(C)=O)[C@H]1OC(C)=O | 0.0996 |  |  |  |  |  |
| NS(=O)(=O)c1ccc(-n2nnc(CS(=O)(=O)[C@@H]3O[C@H](CO)[C@H](O)[C@H](O)[C@H]3O)c2I)cc1 | 0.089 |  |  |  |  |  |
| CC(=O)OC[C@H]1O[C@@H](S(=O)(=O)Cc2nnn(-c3ccc(S(N)(=O)=O)cc3)c2I)[C@H](OC(C)=O)[C@@H](OC(C)=O)[C@@H]1OC(C)=O | 0.071 | Toxic | Toxic | Toxic | Non-toxic |  |
